Source: PubChem
Sampled rows, rich in hits. Any-hit rate of the full collection: about 3.3%.
LEDGF integ inh: blocks HIV-1 LEDGF/p75-dependent DNA integration | 0.64% of 370,000 active | inhibition, % at 3.7 µM | TR-FRET IN-LEDGF/p75 DNA integration, Eu/Cy5;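 active = inhibition above the screen-wide mean plus 3 SD, cut at about 13% in these data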;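 also: signal is the Cy5 over europium emission ratio at 671 and 618 nm; 0% = plate median of compound wells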
MBD2 DNA inh: MBD2-methylated oligo binding inhibition. Q9UBB5. TR-FRET, MBD2 binding to methylated oligonucleotide. inhibition, % at 4.4 µM. 0.31% of 370,000 active; in the data active = inhibition above about 13%
SIAE primary: human SIAE inhibition, primary screen; Q9HAT2; SIAE FP-Rh probe binding, fluorescence polarization; inhibition, % at 9.66 µM; 0.69% of 370,000 active; AID 1053197;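 active = inhibition above a cutoff: mean of compounds within the control limits plus 3 SD of those, cut at about 17% in these data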;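 also: 0% = plate median of compound wells and 100% = probe without SIAE protein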
TDP2 inh: blocks human TDP2 phosphodiesterase activity | recombinant TDP2, T5PNP hydrolysis, p-nitrophenol absorbance 415 nm | inhibition, % at 12.8 µM | 0.34% of 370,000 active | AID 720702;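 active = inhibition above the mean of all tested compounds plus 3 SD, set per campaign, cut at about 25% in these data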;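 also: 0% = DMSO with enzyme and 100% = buffer with substrate but no TDP2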
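Material: recombinant human TDP2; quantity: TDP2 enzyme at 120 nM final; medium: Tris-HCl pH 7.5 with MgCl2; compound: single concentration, 12.8 µM nominal, with 1% DMSO; incubation: 2 h enzyme incubation at 37 °C; signal: epi absorbance; measure: percent inhibition; benchmarks: high control without enzyme, low control DMSO plus TDP2; repeats: singlicate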
PRMT1 inh: blocks human protein arginine methyltransferase 1. Q99873. recombinant PRMT1, activity-based probe fluorescence polarization. inhibition, % at 2.79 µM. 1.3% of 370,000 active;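 active = inhibition above about 21% made by adding two undisclosed values, limit read from the data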
UHRF1 binding: UHRF1 methyl-DNA binding inhibition; Q96T88; UHRF1 binding to methylated oligo, TR-FRET; inhibition, % at 4.4 µM; 0.75% of 370,000 active;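 also: UHRF1 SRA domain binding a hemimethylated CpG hairpin DNA probe; 0% = median of test compound wells and 100% = reference inhibitor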
Target sequence (Q96T88 whole entry, looked up, the tested form may be a part): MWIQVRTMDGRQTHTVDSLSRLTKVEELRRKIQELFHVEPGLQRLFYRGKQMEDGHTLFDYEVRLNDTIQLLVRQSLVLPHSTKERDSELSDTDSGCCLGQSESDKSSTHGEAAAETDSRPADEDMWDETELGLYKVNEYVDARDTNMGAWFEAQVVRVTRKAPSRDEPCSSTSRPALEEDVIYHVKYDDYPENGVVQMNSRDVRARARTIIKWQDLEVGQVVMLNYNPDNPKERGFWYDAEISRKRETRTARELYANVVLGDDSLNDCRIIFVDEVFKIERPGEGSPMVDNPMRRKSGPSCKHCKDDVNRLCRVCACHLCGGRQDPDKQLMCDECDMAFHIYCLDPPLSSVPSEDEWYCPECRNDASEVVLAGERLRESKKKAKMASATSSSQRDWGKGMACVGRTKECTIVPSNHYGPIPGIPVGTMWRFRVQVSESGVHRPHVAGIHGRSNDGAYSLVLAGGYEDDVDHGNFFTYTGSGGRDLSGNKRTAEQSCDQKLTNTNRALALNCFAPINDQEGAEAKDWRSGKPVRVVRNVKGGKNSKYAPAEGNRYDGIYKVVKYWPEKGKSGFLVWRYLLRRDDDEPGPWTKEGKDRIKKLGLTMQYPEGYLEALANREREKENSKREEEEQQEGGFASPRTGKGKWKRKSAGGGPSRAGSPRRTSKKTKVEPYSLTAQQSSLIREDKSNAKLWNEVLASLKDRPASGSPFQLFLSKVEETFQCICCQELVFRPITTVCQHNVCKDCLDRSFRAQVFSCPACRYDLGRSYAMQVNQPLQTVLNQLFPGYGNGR
UHRF1 ctr MBD2: inhibits human UHRF1 binding to methylated oligonucleotide, MBD2 counter-screen. shares compounds with MBD2 DNA inh. inhibition, % at 4.4 µM. AID 720530. 25% of 1,000 active. TR-FRET;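 also: UHRF1 SRA domain binding a labeled hemimethylated CpG hairpin DNA; 0% = vehicle only and 100% = reference inhibitor with vehicle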
MBD2 confirm: MBD2-DBD methyl-DNA binding inhibition, TR-FRET confirmation; shares compounds with MBD2 DNA inh; TR-FRET MBD2-DBD binding to methylated oligonucleotide; inhibition, % at 4.4 µM; 26% of 1,000 active; in the data active = inhibition above about 14%
Numbers without * were called inactive; · = no result given. Rule as the data show it, unless noted: active = inhibition above about 21%; inactive = the rest.

SMILES	LEDGF integ inh	MBD2 DNA inh	SIAE primary	TDP2 inh	PRMT1 inh	UHRF1 binding	UHRF1 ctr MBD2	MBD2 confirm
Cc1ccc2c(c1)C1CS(=O)(=O)N(CC(C)C)C(=O)N1C2 (stereo not drawn)	3	0	-2	7	1	-3	·	·
CS(=O)(=O)N1CCC(C(=O)Nc2ccc(C(N)=O)cc2)CC1	-2	40*	3	1	-6	-1	5	1
CCCCOc1ccc(C(=O)Nc2ccc(N3CCN(C(=O)C(C)C)CC3)cc2)cc1	0	33*	-3	-12	-3	-2	8	4
CCOC(=O)N(C)[C@H]1C[C@H]2c3[nH]c4c(-c5ccc6c(c5)OCO6)cccc4c3CCN2C(=O)[C@H]1[C@H](C)O	-3	0	-6	-2	0	-1	·	·
COc1ccc(C2OC3=C(Nc4cc(C)c(C)cc4N3)C2=O)cc1 (stereo not drawn)	-3	4	-2	12	-5	-1	·	·
COCCCNC(=O)C[C@H]1C[C@@]2(C(=O)OC)C(=C[C@H](COCc3ccccc3)O[C@@H]2C)N(Cc2ccco2)C1=O	0	-8	-1	3	9	-2	·	·
COC(=O)c1ccc2nc(-c3ccc(C)cc3)c(CC(C)(C)C)n2c1	4	1	-1	-5	-2	-1	·	·
Cc1ccc(C)c2[nH]c(=O)c(CN(CCN3CCOCC3)Cc3nnnn3CC3CCCO3)cc12 (stereo not drawn)	-1	18*	-8	-11	9	3	6	1
C[C@@H]1CN([C@@H](C)CO)C(=O)CCCn2cc(nn2)CO[C@H]1CN(C)C(=O)C1CC1	1	13*	10	0	2	0	4	1
Cc1ccc(S(=O)(=O)Nc2ccccc2N=Cc2c(F)c(F)c(F)c(F)c2F)cc1	2	14*	10	0	2	-1	5	2
O=C(/C=C/c1ccco1)c1cccc([N+](=O)[O-])c1	7	2	8	7	20	9	·	·
O=C(COc1ccc2ccccc2c1)N1CCN(C(=O)c2ccco2)CC1	0	-1	8	-13	-1	0	·	·
CCCCCCSc1ccc(-c2nc3ccc(Cl)cn3c2NCCCC)cc1OC	-2	4	3	4	3	-1	·	·
O=C(O)c1cc(N2C(=O)CCC2=O)ccc1Cl	6	15*	-3	9	0	18	4	2
COc1ccc(C2C3=C(CC(C)(C)CC3=O)Oc3ncn(CCO)c(=N)c32)cc1OC (stereo not drawn)	-2	49*	-2	-5	0	6	7	2
CCC1CCc2c([nH]c3ccccc3c2=O)O1 (stereo not drawn)	5	13*	3	3	2	22*	6	0
CCOc1ccc(N2CC(C(=O)NCc3ccco3)CC2=O)cc1 (stereo not drawn)	-1	-2	-5	-6	2	-1	·	·
Cc1nnc(SCC(=O)Nc2ccc(N(C)C)cc2)n(N)c1=O	-6	13*	-1	-11	12	-3	2	3
Fc1ccc(COc2cccc(CNCc3ccncc3)c2)cc1	-7	38*	10	-3	5	0	0	1
O=C(NC1CCCCN(Cc2cccc(C(F)(F)F)c2)C1=O)c1cccc([N+](=O)[O-])c1 (stereo not drawn)	0	4	4	0	1	-1	·	·
CN(C)c1ncc(C2=C(Cl)C(=O)C(N3CCCC3)=C(Cl)C2=O)s1	63*	24*	25*	27*	68*	73*	36*	24*
COCCNC(=S)N(C)[C@H]1C[C@H]2c3[nH]c4c(-c5cccc(C)c5)cccc4c3CCN2C[C@H]1[C@H](C)O	5	-10	4	-11	6	-5	·	·
